Beta2AR agonist – human beta-2 adrenergic receptor agonism by FAP | P07550 | Am2.2-beta2AR cells, FAP receptor internalization, flow cytometry | response, % (concentration not given with the values) | 0.43% of 340,000 active;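 active = response above a set limit, near 3 SD of response in nonfluorescent compounds, cut at about 42% in these data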
XBP1 UPR activ – adaptive UPR (XBP1) activation; AID 463104; activation, % at 20 µM; CHO-XBP1 luciferase reporter, IRE1-XBP1 UPR activation, luminescence; percent of tunicamycin response, DMSO as zero; 0.33% of 330,000 active;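 active = versus positive control, 20 µM dose yields 30% or more activation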;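 note: 100% = tunicamycin at 10 µg/mL and 0% = DMSO only wells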
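Material: CHO cell line with stable XBP1 luciferase reporter; schedule: 16-18 h cell attachment at 37 °C, then 6 h compound exposure; signal: glow luminescence from Steady-Glo reagent; medium: serum-containing F12 medium, 10% FBS; benchmarks: tunicamycin 10 µg/mL and vehicle-only wells; read-out: percent activation relative to tunicamycin reference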
Mdm2 ligase inh – inhibitors of human Mdm2 E3 ubiquitin ligase; 0.11% of 210,000 active; cell-based MDM2 ubiquitination luciferase reporter, 2 h; 0 = plate control, 100 = twice control, blank-subtracted; signal enhancement, % at 5 µM; AID 1230;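 active = signal enhancement of 30% or more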;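 note: luminescence tracks abundance of the self-degrading MDM2-luciferase fusion protein; higher signal means inhibition of MDM2 E3 ligase activity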
Target sequence (Q00987 whole entry, looked up, the tested form may be a part): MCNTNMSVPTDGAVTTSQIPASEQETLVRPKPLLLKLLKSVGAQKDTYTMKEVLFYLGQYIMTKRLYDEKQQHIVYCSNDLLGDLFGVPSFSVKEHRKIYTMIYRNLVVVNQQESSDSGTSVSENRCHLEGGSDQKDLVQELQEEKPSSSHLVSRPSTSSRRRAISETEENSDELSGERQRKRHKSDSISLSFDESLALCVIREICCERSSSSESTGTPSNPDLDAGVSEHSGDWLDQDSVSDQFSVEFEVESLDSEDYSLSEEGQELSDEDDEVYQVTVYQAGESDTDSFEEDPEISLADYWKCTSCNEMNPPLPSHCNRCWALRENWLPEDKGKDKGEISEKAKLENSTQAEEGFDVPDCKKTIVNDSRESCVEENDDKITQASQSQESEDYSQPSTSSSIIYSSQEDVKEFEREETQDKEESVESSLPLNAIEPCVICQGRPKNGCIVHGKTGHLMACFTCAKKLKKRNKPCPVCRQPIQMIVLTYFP
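System: stable MDM2–luciferase fusion reporter cells / Input: 2000 cells seeded into each well / Schedule: 4 h settle plus 2 h compound, 37 °C / Compound: single-point 5 µM / Buffer or medium: cells held in DMEM / Benchmarks: control and blank well means / Evaluation: percent signal gain over controls, blank-subtracted / Measured by: luciferase luminescence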
Dynein cargo inh – dynein cargo transport inhibition; z-score, hits read low; 0.47% of 220,000 active; 3617.4 mouse cells, GR-EGFP nuclear translocation imaging; test concentration mostly 20 µM; stimulated with dexamethasone, 1 µM; hits give low values;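 active = plate z-score of nuclear minus cytoplasmic receptor signal below a set negative limit, without overly bright fluorescence or cell loss, cut at about -3.5 in these data, passing the limit was not always enough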;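 note: z-score of nuclear minus cytoplasmic ring GR-EGFP intensity difference per well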
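Schedule: 48 h induction, then 1 h compound, then 30 min agonist, 37 °C. Buffer or medium: tetracycline-free induction medium containing charcoal-stripped FBS. Reagent: 1.0 µM final dexamethasone stimulus. Evaluation: nuclear versus cytoplasmic GR-EGFP signal, averaged per well. Signal: high-content fluorescence imaging after fixation.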
CHOP UPR activ – activators of apoptotic arm of unfolded protein response (CHOP) | CHO-CHOP luciferase reporter, UPR activation, luminescence; percent of tunicamycin response over DMSO baseline | activation, % at 10 µM | 0.34% of 330,000 active | AID 449763;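 active = at 10 µM dose, activation of 40% or more, normalized to positive control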;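 note: 100% = tunicamycin at 10 µg/mL and 0% = DMSO alone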
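Assay system: CHO-CHOP cells, stable luciferase reporter of PERK-eIF2a-CHOP signalling / Buffer or medium: F12 plus 10% serum / Compound dosing: one dose, 10 µM in 0.5% DMSO / Times: 6 h compound treatment, 37 °C / Technique: luciferase luminescence / Read-out: % reporter activation, DMSO baseline versus tunicamycin full activation / Benchmarks: tunicamycin and DMSO controls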
Mdm2 MdmX PPI – disrupts the human Mdm2-MdmX interaction. SaOS-2 split-luciferase Mdm2/MdmX complementation, luminescence. inhibition, % at 8 µM. 3% of 330,000 active. AID 485346;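 active = inhibition of at least 50% at 8 µM in the primary screen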
Mdm2-MdmX conf – human Mdm2/MdmX binding inhibition, confirmed | shares compounds with Mdm2 MdmX PPI | luminescent assay | inhibition, % at 8 µM | 55% of 10,000 active; in the data active = inhibition above about 40%
FLuc counter – inhibits full-length luciferase, flagging false Mdm2/MdmX hits | 77% of 6,200 active | inhibition, % at 8 µM | SaOS-2 full-length luciferase counterscreen, luminescence | shares compounds with Mdm2 MdmX PPI;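 active = mean inhibition at 8 µM reaching about 37%, which flags the compound as non-specific, limit read from the data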;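 note: p53-null SaOS-2 cells with luciferase driven by a doxycycline-inducible promoter; compound on cells about two nights before reading with doxycycline added after day one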
Active calls of the source: *; . = no result shown. In the library only some 3.7% were active in any assay of this set; here they are far more common.

SMILES | Beta2AR agonist | XBP1 UPR activ | Mdm2 ligase inh | Dynein cargo inh | CHOP UPR activ | Mdm2 MdmX PPI | Mdm2-MdmX conf | FLuc counter
CCCCOc1ccc(C(=O)NCC(=O)NC2CCC(C)CC2)cc1 (stereo unspecified) | 0 | -1 | . | . | -1 | 11 | . | .
CCc1ccc2[nH]c(=O)c(CN(CCCN3CCOCC3)C(=O)Nc3cccc(Cl)c3)cc2c1 | 12 | 1 | -5 | 1.6 | 2 | 50* | 34 | .
Cc1c(C(=O)O)[nH]c2c1C(=O)CC(c1ccc(C(C)(C)C)cc1)C2 (stereo unspecified) | 5 | 4 | . | . | 4 | -9 | . | .
COc1ccc(OC)c(C=NNC(=O)c2ccccc2NS(=O)(=O)c2cccs2)c1 | 18 | 0 | . | . | 2 | 6 | . | .
O=C(Nc1nc(-c2ccccn2)cs1)c1ncc(Cl)c(Cl)c1Cl | 0 | -3 | -18 | 0.3 | 0 | 74* | 35 | .
C[C@H]1CC[C@H]2C(=O)N3[C@H](c4ccccc4Br)[C@@H](C)CC[C@H]3C(=O)N2[C@@H]1c1ccccc1Br | . | 16 | . | -0.53 | 4 | 79* | 51* | 68*
CCc1ccc(C(C(=O)NC2CCCC2)N(C(=O)/C=C/C(=O)Nc2cc(C)on2)c2ccccc2C)cc1 (stereo unspecified) | 7 | 5 | 2 | -2.3 | 7 | 77* | 75* | 59*
CCCC1=Nc2cc(C(=O)NCCCOC(C)C)ccc2Sc2ccccc21 | 23 | 9 | -15 | 1.3 | -1 | 50* | 66* | 71*
COC(=O)Cn1c(=NC(=O)c2sc3ccccc3c2Cl)sc2cc(S(N)(=O)=O)ccc21 | -3 | -1 | 1 | -0.18 | 4 | 64* | 38 | 52*
CCCCNc1c(-c2ccc(OC)c(SC(C)CC)c2)nc2cc(C)ccn12 (stereo unspecified) | 25 | -2 | . | . | 2 | 19 | . | .
Cc1ccc(S(=O)(=O)N2CCCC2CNC(=O)c2ccc(F)c(F)c2)cc1 (stereo unspecified) | -18 | 0 | . | . | 0 | 10 | . | .
COc1ccccc1CNC(=O)CCC(=O)n1ncc2cc(C)ccc21 | 7 | -2 | . | . | 3 | -7 | . | .
NC(=O)[C@H]1CC2(CC(c3cccc(NC(=O)COc4ccc(Cl)cc4)c3)=NO2)CN1C(=O)CC(c1ccccc1)c1ccccc1 (stereo partly specified) | 1 | 5 | -9 | 0.31 | 11 | 54* | 24 | .
CCOc1ccc2c(c1)C(C)=CC(C)(C)N2S(=O)(=O)c1ccc(F)cc1 | -3 | 7 | . | . | 0 | 51* | 53* | 49*
Cn1c(=O)oc2cc(S(=O)(=O)N3CCCC(C(=O)NC4CCCc5ccccc54)C3)ccc21 (stereo unspecified) | -31 | -4 | -5 | 0.041 | -3 | 76* | 70* | 54*
O=C(Cn1cc(CNC(=O)C2CCCCC2)nn1)Nc1cc(C(F)(F)F)ccc1Cl | -14 | 0 | . | . | 1 | -20 | . | .
CC(=O)c1cccc(CN2CCC(C(=O)Nc3ccc(-c4cccc(C)c4)cc3)CC2)c1 | -5 | -1 | . | . | 1 | 52* | 18 | .
COc1ccc(NC2=C(C)C(=O)CC2)cc1 | -5 | -4 | -1 | -0.11 | 0 | 59* | 39 | 90*
Oc1ccc(COCc2ccccc2)c2cccnc12 | 0 | 11 | -16 | 0.59 | 74* | 80* | 54* | 29
O=C(CCN1CCOCC1)NC1CCCN(Cc2ccccc2F)C1 (stereo unspecified) | -2 | -4 | . | . | 1 | 17 | . | .
O=C(NC1CCN(S(=O)(=O)c2cccc([N+](=O)[O-])c2)CC1)C1CCCCC1 | -7 | -4 | . | . | 0 | -14 | . | .
CCN(Cc1ccccc1)c1ccc(/C=N/N=C(N)N)cc1 | 63* | -2 | -2 | -2.9 | -2 | 98* | 100* | 58*
Cc1cc(C)c(C(=O)NC2CCCc3c2cnn3-c2cccc(C)c2C)o1 (stereo unspecified) | 5 | -3 | . | . | -1 | 78* | 75* | 43*
COc1ccc(CCNC(=O)c2cc3c(=O)n4ccccc4nc3n(CC3CCCO3)c2=N)cc1OC (stereo unspecified) | -6 | -4 | . | . | -1 | 9 | . | .
N/C(=N\N=C/c1ccc(Br)cc1)N/N=C\c1ccc(Br)cc1 | 7 | -3 | -16 | -0.32 | 1 | 34 | . | .
SMILES | Beta2AR agonist | XBP1 UPR activ | Mdm2 ligase inh | Dynein cargo inh | CHOP UPR activ | Mdm2 MdmX PPI | Mdm2-MdmX conf | FLuc counter
N/C(=N\c1nc2ccccc2o1)NC(=O)c1ccc(F)cc1 | 21 | 2 | -11 | -0.47 | 2 | 67* | 8 | .
O=C(NC1CCCCC1)C1CC(=O)N(CCc2ccc(F)cc2)C1 (stereo unspecified) | -5 | 0 | . | . | 1 | 12 | . | .
CSc1nc(Oc2ccc3ccccc3c2)c2sccc2n1 | 4 | 2 | 8 | 0.48 | 0 | 55* | 67* | 43*
Cc1nc2ccccc2c(N)c1C(=O)/C=C/c1ccccc1 | 6 | -1 | . | . | 0 | 76* | 33 | 75*
O=C1NCCc2c1[nH]c1c(Cl)ccc(Cl)c21 | 8 | -1 | -3 | -0.2 | -2 | 77* | 63* | 48*
Clc1ccc(OCCOCCNCc2ccccc2)cc1Cl | 6 | -3 | . | . | 0 | 25 | . | .
C[C@@]12C(=O)Nc3cc(F)c(F)cc3C(=O)N1[C@H]1c3cc(Cl)ccc3OC[C@@H]1[C@@H]2c1ccccc1 | 21 | 9 | . | . | 4 | 51* | 34 | .
Cc1nn(-c2ccc(F)cc2)c(Cl)c1C(=O)NCC1CCCO1 (stereo unspecified) | 1 | -1 | . | . | 1 | 8 | . | .
